The record followed here is ChEMBL document CHEMBL3352312, “Synthesis of linear and cyclic guazatine derivatives endowed with antibacterial activity” (Bioorg Med Chem Lett, 2014).

Usually MIC stands for the least concentration at which growth counts as inhibited. The CC50 is the concentration at which the toxic effect on the cells reaches its halfway point. A higher CC50 goes with better tolerance by the cells. One may read the Kd as the free concentration of one partner at which half of the binding sites on the other are occupied at equilibrium, for simple one-to-one binding. A high value points to lower affinity. A word on the solubility: it is how much of the substance goes into solution per volume. Read a low solubility as a poorly soluble substance.

In data set [1] the test system is Aeromonas hydrophila. In words: Antibacterial activity against Aeromonas hydrophila ATCC 7966 after 16 to 18 hrs by microbroth dilution method. It counts as functional. In outline:
(§1)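 Broth microdilution in Mueller–Hinton broth following CLSI recommendations. Strains came from ATCC or CCUG collections or the authors' clinical isolates. Compounds were dissolved in DMSO as a 100 mg/ml stock and then diluted in culture medium. Inoculum was 5 × 10⁴ CFU/well. MIC was read after 16–18 h incubation at 35–37 °C.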

For data set [2], the system named is Acinetobacter baumannii. Kind of data set: Antibacterial activity against Acinetobacter baumannii ATCC 17978 after 16 to 18 hrs by microbroth dilution method. It is filed as functional. In outline:
as §1

Data set [3] relates to Enterobacter cloacae. In words: Antibacterial activity against penicillin/CEPH/carbapenem/aminoglycoside/fluoroquinolone-resistant Enterobacter cloacae VA-417/02 after 16 to 18 hrs by microbroth dilution method. It is filed as functional. Put shortly: (§2)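 Broth microdilution MIC per CLSI in Mueller–Hinton broth. Inoculum 5 × 10⁴ CFU/well. Compounds dissolved in DMSO at 100 mg/ml, then diluted in culture medium. Plates incubated 16–18 h at 35–37 °C before reading the MIC. Strains were taken from ATCC or CCUG collections or from the authors' clinical isolate collection.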

Data set [4] concerns Acinetobacter baumannii. Kind of data set: Antibacterial activity against penicillin/expanded-spectrum cephalosporin/carbapenem/aztreonam/aminoglycoside/fluoroquinolone/fosfomycin/trimethoprim/sulfamethoxazole-resistant Acinetobacter baumannii AC-54/97 after 16 to 18 hrs by microbroth dilution method. It counts as functional. In outline: as §2
Background: Broth dilution looks for growth in wells or tubes with falling amounts of substance.

For data set [5], the system named is Klebsiella pneumoniae. Kind of data set: Antibacterial activity against penicillin/expanded-spectrum cephalosporin/carbapenem/aminoglycoside/fluoroquinolone/trimethoprim/sulfamethoxazole-resistant Klebsiella pneumoniae 7023 after 16 to 18 hrs by microbroth dilution method. It is filed as functional. In outline: as §2
Data set [6] deals with Pseudomonas aeruginosa. Kind of data set: Antibacterial activity against penicillin/expanded-spectrum cephalosporin/carbapenem/monobactam/aminoglycoside/fluoroquinolone-resistant Pseudomonas aeruginosa VR-143/97 after 16 to 18 hrs by microbroth dilution method. It is filed as functional. In outline:
as §2

In data set [7] the test system is Achromobacter xylosoxidans. In words: Antibacterial activity against penicillin/expanded-spectrum cephalosporin/carbapenem/aminoglycoside-resistant Achromobacter xylosoxidans AX 22 after 16 to 18 hrs by microbroth dilution method. It is filed as functional. In outline:
as §2

In data set [8] the test system is Pseudomonas aeruginosa. In words: Antibacterial activity against Pseudomonas aeruginosa ATCC 27853 after 16 to 18 hrs by microbroth dilution method. It is filed as functional. Put shortly: as §1
The test system of data set [9] is Stenotrophomonas maltophilia. Kind of data set: Antibacterial activity against penicillin/expanded-spectrum cephalosporin/carbapenem/monobactam/aminoglycoside/trimethoprim/sulfamethoxazole/fosfomycin-resistant Stenotrophomonas maltophilia 634/08 after 16 to 18 hrs by microbroth dilution method. It is filed as functional. In outline: as §2
In data set [10] the test system is Alcaligenes faecalis. Kind of data set: Antibacterial activity against expanded-spectrum cephalosporin/carbapenem/monobactam-resistant Alcaligenes faecalis 424/98 after 16 to 18 hrs by microbroth dilution method. It counts as functional. Put shortly:
as §2

Data set [11] has as its system Staphylococcus epidermidis. Kind of data set: Antibacterial activity against Staphylococcus epidermidis ATCC 14990 after 16 to 18 hrs by microbroth dilution method. It is filed as functional. Put shortly:
as §1

The test system of data set [12] is Klebsiella pneumoniae. In words: Antibacterial activity against Klebsiella pneumoniae ATCC 13833 after 16 to 18 hrs by microbroth dilution method. It counts as functional. In outline:
as §1

The test system of data set [13] is Streptococcus pyogenes. In words: Antibacterial activity against Streptococcus pyogenes ATCC 12344 after 16 to 18 hrs by microbroth dilution method. It counts as functional. Put shortly: as §1
Data set [14] deals with Pseudomonas aeruginosa. In words: Antibacterial activity against penicillin/expanded-spectrum cephalosporin/carbapenem/aminoglycoside-resistant Pseudomonas aeruginosa 101/1477 after 16 to 18 hrs by microbroth dilution method. It is filed as functional. In outline:
as §2

Data set [15] concerns Elizabethkingia meningoseptica. In words: Antibacterial activity against Elizabethkingia meningoseptica CCUG 4310 after 16 to 18 hrs by microbroth dilution method. It counts as functional. Put shortly:
as §1

Data set [16] has as its system Enterococcus faecalis. In words: Antibacterial activity against Enterococcus faecalis ATCC 19433 after 16 to 18 hrs by microbroth dilution method. It is filed as functional. Put shortly:
as §1

Data set [17] concerns Bacillus subtilis. Kind of data set: Antibacterial activity against Bacillus subtilis ATCC 6633 after 16 to 18 hrs by microbroth dilution method. It counts as functional. Put shortly: as §1
The subject of data set [18] is Escherichia coli. In words: Antibacterial activity against Escherichia coli CCUGT after 16 to 18 hrs by microbroth dilution method. It counts as functional. Put shortly: as §1
Data set [19] can be described thus: Apparent permeability of the compound at pH 7.4 after 5 hrs by PAMPA. It is filed as physicochemical. Put shortly:
(§3)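 Parallel artificial membrane permeability assay run at physiological pH 7.4 and at alkaline pH 10.0, the duodenal-like condition, as a gastrointestinal permeability model. Apparent permeability (P_app) is reported in nm/s, together with the percentage of compound retained in the membrane.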

A short description of data set [20]: Cytotoxicity against human HeLa cells after 24 hrs. It is filed as cell-based.
The nature of data set [21]: Ratio of CC50 for human HeLa cells to MIC for Escherichia coli CCUGT.
The test system of data set [22] is Staphylococcus aureus. Kind of data set: Antibacterial activity against glycopeptide-resistant Staphylococcus aureus ATCC 700699 (VanA) after 16 to 18 hrs by microbroth dilution method. It is filed as functional. Put shortly:
as §2

Data set [23] deals with Staphylococcus aureus. Kind of data set: Antibacterial activity against penicillin-resistant Staphylococcus aureus ATCC 43300 after 16 to 18 hrs by microbroth dilution method. It is filed as functional. In outline:
as §2

Data set [24] in a line: Apparent permeability of the compound assessed as membrane retention at pH 10.0 after 5 hrs by PAMPA. To be noted: pH 10, 5 h. It counts as physicochemical. Put shortly:
as §3

Data set [25] is described as follows: Cytotoxicity against human HeLa cells after 48 hrs. It is filed as cell-based.
Data set [26] concerns Staphylococcus warneri. In words: Antibacterial activity against penicillin/aminoglycoside-resistant Staphylococcus warneri SI-5/2011 after 16 to 18 hrs by microbroth dilution method. It is filed as functional. Put shortly: as §2
For data set [27], the system named is Staphylococcus hominis. In words: Antibacterial activity against linezolid-resistant Staphylococcus hominis SI-7/2011 after 16 to 18 hrs by microbroth dilution method. It is filed as functional. Put shortly: as §2
Data set [28] has as its target Albumin (Homo sapiens, UniProt P02768). In words: Binding affinity to human serum albumin after 30 mins by fluorescence spectroscopic analysis. It is filed as ADME.
The nature of data set [29]: Ratio of CC50 for human HeLa cells to MIC for Klebsiella pneumoniae 7023.
Data set [30] is described as follows: Apparent permeability of the compound at pH 10.0 after 5 hrs by PAMPA. It counts as physicochemical. In outline: as §3
(The PAMPA barrier holds no transporters, so it reflects passive diffusion.)

A short description of data set [31]: Apparent permeability of the compound assessed as membrane retention at pH 7.4 after 5 hrs by PAMPA. It is filed as physicochemical. The settings on record: pH 7.4, 5 h. In outline:
as §3

The subject of data set [32] is Staphylococcus aureus. In words: Antibacterial activity against Staphylococcus aureus ATCC 25923 after 16 to 18 hrs by microbroth dilution method. It counts as functional. In outline: as §2
In data set [33] the test system is Staphylococcus haemolyticus. Kind of data set: Antibacterial activity against aminoglycoside-resistant Staphylococcus haemolyticus SI-6/2011 after 16 to 18 hrs by microbroth dilution method. It is filed as functional. Put shortly:
as §2

The nature of data set [34]: Solubility of the compound in pure water at 1.2 mg after 24 to 36 hrs by LC-MS/MS analysis. It is filed as physicochemical.
The nature of data set [35]: Metabolic stability in human liver microsomes after 60 mins by LC-UV-MS analysis. It is filed as ADME. To be noted: read-out: Stability. For orientation: Liver microsomes are a subcellular fraction often used to study metabolism.

Sequence of Albumin (P02768 whole entry): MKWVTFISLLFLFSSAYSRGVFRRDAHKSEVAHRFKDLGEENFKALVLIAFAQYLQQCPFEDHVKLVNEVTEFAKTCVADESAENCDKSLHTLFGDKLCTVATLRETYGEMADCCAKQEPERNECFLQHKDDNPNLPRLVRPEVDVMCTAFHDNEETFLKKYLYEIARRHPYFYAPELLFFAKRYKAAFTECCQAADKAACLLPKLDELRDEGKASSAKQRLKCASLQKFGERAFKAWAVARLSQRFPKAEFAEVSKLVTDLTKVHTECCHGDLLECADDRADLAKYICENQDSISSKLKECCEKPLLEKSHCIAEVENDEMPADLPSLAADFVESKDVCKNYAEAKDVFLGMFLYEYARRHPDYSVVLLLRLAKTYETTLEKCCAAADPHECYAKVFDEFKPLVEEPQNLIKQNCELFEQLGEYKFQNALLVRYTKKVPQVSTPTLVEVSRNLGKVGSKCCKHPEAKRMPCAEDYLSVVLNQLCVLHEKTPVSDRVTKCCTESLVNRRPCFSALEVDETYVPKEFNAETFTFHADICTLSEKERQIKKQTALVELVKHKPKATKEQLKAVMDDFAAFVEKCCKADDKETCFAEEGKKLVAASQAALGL

For `C=C(C)CNC(=N)NCCCCCCCCN1CCCCCCCCNC(=N)NC1=O.O=C(O)C(F)(F)F.O=C(O)C(F)(F)F`, the MIC amounted to 4 µg/mL in data set [1]; 8 µg/mL in [2]; 1 µg/mL in [3]; 4 µg/mL in data set [4]; 1 µg/mL in data set [5]; 8 µg/mL in [6]. The MIC is 8 µg/mL in data set [7]; 8 µg/mL in data set [8]; 4 µg/mL in data set [9]; 4 µg/mL in data set [10]; 0.5 µg/mL in data set [11]; 1 µg/mL in data set [12]. In addition, the minimal inhibitory concentration (MIC) in data set [13] stood at 0.5 µg/mL; in [14], 8 µg/mL; in data set [15], 32 µg/mL; in [16], 1 µg/mL; in data set [17], 0.5 µg/mL; in data set [18], 0.5 µg/mL.

In the case of `N=C(N)NCCCCCCCCNCCCCCCCCNC(=N)NCC1CC1.O=C(O)C(F)(F)F.O=C(O)C(F)(F)F.O=C(O)C(F)(F)F`, the Papp at 5 h in data set [19] was 0.95 ×10⁻⁶ cm/s; in data set [30], 16.7 ×10⁻⁶ cm/s. Besides, the MIC in [1] was determined as 8 µg/mL; in data set [2] it was 4 µg/mL; in data set [22] it was 4 µg/mL; in data set [23], 4 µg/mL; in data set [26], 2 µg/mL; in data set [27], 2 µg/mL. Besides, the MIC in data set [3] was determined as 2 µg/mL; in data set [4], 4 µg/mL; in data set [5] it was 2 µg/mL; in [6], 8 µg/mL; in data set [7], 4 µg/mL; in data set [8], 8 µg/mL. In addition, the MIC in data set [9] is 4 µg/mL; in data set [10], 4 µg/mL; in [11] it was 0.5 µg/mL; in [12] it was 1 µg/mL; in data set [32], 4 µg/mL; in data set [13], less than 0.125 µg/mL. Further, the MIC worked out at 8 µg/mL in data set [14]; 32 µg/mL in data set [15]; 1 µg/mL in data set [16]; 2 µg/mL in data set [33]; 0.5 µg/mL in data set [17]; 0.5 µg/mL in [18]. Further, the CC50 at 24 h in data set [20] was found to be 92.6 µM. Also, the Ratio result in data set [21] and in [29] was “>=70” throughout. Further, the Papp turned out to be 60.6% in data set [24] and 8.8% in data set [31]. In [25], this molecule had a CC50 at 48 h of 62 µM. The Kd in data set [28] worked out at 26.5 µM. In data set [34], this molecule gave a solubility of 966 µg/mL. Further, the remaining at 1 h in data set [35] is greater than 99%.

With `CC(C)=CCNC(=N)NCCCCCCN1CCCCCCCCNC(=N)NC1=O.O=C(O)C(F)(F)F.O=C(O)C(F)(F)F`, the MIC in data set [1] was greater than 256 µg/mL; in [2], 256 µg/mL; in [8] it was greater than 256 µg/mL; in [11] it was 16 µg/mL; in [12], greater than 256 µg/mL; in data set [13], 8 µg/mL. Moreover, the MIC in [15] was greater than 256 µg/mL; in data set [16] it was 16 µg/mL; in data set [17] it was 64 µg/mL; in data set [18] it was 256 µg/mL.

As for `O=C(N[C@H](CO)[C@H](O)c1ccc([N+](=O)[O-])cc1)C(Cl)Cl` [CHLORAMPHENICOL], the Papp at 5 h in data set [19] came to 0.03 ×10⁻⁶ cm/s; in data set [30], 0.057 ×10⁻⁶ cm/s. Besides, the Papp in data set [24] and in data set [31] was 0% throughout.

In the case of `C/C=C/CNC(=N)NCCCCCCN1CCCCCCCCNC(=N)NC1=O.O=C(O)C(F)(F)F.O=C(O)C(F)(F)F`, the MIC in data set [1] is greater than 256 µg/mL; in data set [2] it was 256 µg/mL; in [8], greater than 256 µg/mL; in data set [11] it was 16 µg/mL; in data set [12], greater than 256 µg/mL; in [13], 32 µg/mL. Also, the minimum inhibitory concentration (MIC) in [15] is 256 µg/mL; in [16], 32 µg/mL; in data set [17], 16 µg/mL; in [18], 256 µg/mL.

For the molecule `CO[C@H]1/C=C/O[C@@]2(C)Oc3c(C)c(O)c4c(O)c(c5c(nc6cc(C)ccn65)c4c3C2=O)NC(=O)/C(C)=C\C=C\[C@H](C)[C@H](O)[C@@H](C)[C@@H](O)[C@@H](C)[C@H](OC(C)=O)[C@@H]1C` [RIFAXIMIN], the Papp at 5 h in [19] worked out at 0.006 ×10⁻⁶ cm/s; in [30] it was 0.012 ×10⁻⁶ cm/s. Moreover, the Papp in [24] and in [31] was 0% in each case.
